The source of these data is ChEMBL document CHEMBL4382263, “Spirostaphylotrichin X from a Marine-Derived Fungus as an Anti-influenza Agent Targeting RNA Polymerase PB2” (J Nat Prod, 2018).

Usually IC50 stands for the concentration needed to halve the response being measured.

The structures appear in SMILES notation. Active and inactive are the calls of the source. The rule behind the calls is not given here.

In test [1] the test system is Influenza A virus (A/Puerto Rico/8/1934(H1N1)). The test can be described thus: Inhibition of RNA polymerase in Influenza A virus (A/PR/8/34(H1N1)) infected in human 293T cells harboring pPol1-Fluc at 10 uM after 24 hrs by luciferase reporter gene assay. The format is cell-based. The gist of the method:
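293T cells transfected with 50 ng pPolI-Fluc reporter. After 5 h, infected with PR8 at different titres for 1 h. Then given DMEM/10% FBS with 10 μM compound or 0.1% DMSO; luciferase measured in lysates after 24 h.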
(A reporter such as luciferase makes a cellular process visible.)

The next test relates to Influenza A virus. Description: Antiviral activity against Influenza A virus (A/PR/8/34(H1N1)) harboring neuraminidase H274Y mutant infected in MDCK cells assessed as reduction in virus-induced cytopathic effect by MTT assay. It is filed as functional, organism-based, A/Puerto Rico/8/1934(H1N1). The gist of the method:
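MTT-based cytopathic-effect reduction assay in MDCK cells. Run in triplicate; IC50 reported as mean ± SD.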
In general terms: Cytopathic effects are the visible damage that an infection or toxin causes in cultured cells.

In the case of `CC/C=C1/C=CC(=O)[C@@H](O)[C@]12C(=O)N(OC)[C@@](C)(OC)[C@@H]2O`, in test [1], the inhibition result is “Active”. Also, the concentration for half-maximal inhibition (IC50) in the test with Influenza A virus was found to be 1200 nM.
